The source of these data is ChEMBL document CHEMBL1938282 (J Med Chem, 2011).

pKi: −log10 of the molar value.

In assay [1] the target is T1, Amine oxidase [flavin-containing] A (Bos taurus, UniProt P21398).
T1 sequence (P21398 whole entry): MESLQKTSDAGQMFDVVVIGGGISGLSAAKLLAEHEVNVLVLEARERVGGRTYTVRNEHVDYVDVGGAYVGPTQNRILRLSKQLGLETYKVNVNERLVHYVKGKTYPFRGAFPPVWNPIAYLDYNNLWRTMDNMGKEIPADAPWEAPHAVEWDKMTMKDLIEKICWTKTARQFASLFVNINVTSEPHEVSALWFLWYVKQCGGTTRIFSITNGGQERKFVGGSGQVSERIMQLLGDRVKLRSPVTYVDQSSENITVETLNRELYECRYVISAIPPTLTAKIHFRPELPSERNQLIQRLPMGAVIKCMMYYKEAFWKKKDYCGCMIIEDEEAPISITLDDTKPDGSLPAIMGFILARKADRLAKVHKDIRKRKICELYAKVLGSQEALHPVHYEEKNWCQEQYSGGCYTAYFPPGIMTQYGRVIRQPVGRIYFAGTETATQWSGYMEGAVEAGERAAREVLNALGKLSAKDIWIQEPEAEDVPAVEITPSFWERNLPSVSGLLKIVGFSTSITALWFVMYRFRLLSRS
The assay can be described thus: Inhibition of bovine brain MAOA using kynuramine as a substrate after 30 mins by spectrofluorometric method. The method in brief:
(§1)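 Mitochondria isolated from beef brain were pretreated for 30 min at 38 °C with 1 μM L-deprenyl to isolate MAO-A, or with 1 μM clorgyline to isolate MAO-B. Compounds in DMSO were preincubated for 30 min at 38 °C in potassium phosphate buffer at pH 7.4. Kynuramine was then added at four concentrations (5 μM–0.1 mM final) for 30 min.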

In assay [2] the target is T2, Amine oxidase [flavin-containing] B (Bos taurus, UniProt P56560).
T2 sequence (P56560 whole entry): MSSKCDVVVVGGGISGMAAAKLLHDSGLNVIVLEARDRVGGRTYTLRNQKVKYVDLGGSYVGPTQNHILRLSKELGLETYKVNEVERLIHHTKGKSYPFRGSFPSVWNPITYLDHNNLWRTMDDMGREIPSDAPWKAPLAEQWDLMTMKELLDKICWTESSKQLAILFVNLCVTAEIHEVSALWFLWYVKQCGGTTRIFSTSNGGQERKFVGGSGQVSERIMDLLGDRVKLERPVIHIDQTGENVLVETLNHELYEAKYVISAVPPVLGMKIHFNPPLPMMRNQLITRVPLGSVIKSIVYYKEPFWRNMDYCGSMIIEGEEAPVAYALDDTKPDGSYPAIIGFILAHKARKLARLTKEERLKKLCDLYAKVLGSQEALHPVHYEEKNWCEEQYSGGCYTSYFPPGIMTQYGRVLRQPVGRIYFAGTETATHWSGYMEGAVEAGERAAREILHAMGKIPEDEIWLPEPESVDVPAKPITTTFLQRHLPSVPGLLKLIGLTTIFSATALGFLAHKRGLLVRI
The assay can be described thus: Inhibition of bovine brain MAOB using kynuramine as a substrate after 30 mins by spectrofluorometric method. In short, it runs like this: as §1

For the next assay, the species on record is Bos taurus. Nature of the assay: Selectivity index, ratio of Ki for bovine MAOB to Ki for bovine MAOA. The method in brief: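 Selectivity was calculated as Ki(MAO-B)/Ki(MAO-A). Each Ki came from a Dixon plot of kynuramine deamination by beef brain mitochondria, with 1 μM clorgyline present for MAO-B or 1 μM L-deprenyl for MAO-A, read fluorimetrically.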

A word on the pKi: it is the Ki on a negative log10 scale, so that one unit is a factor of ten. On to `C=CCn1ccc(N2C[C@H](CN)OC2=O)c1`, for which the negative-log Ki (pKi) was 6.15 in assay [1] and 5.10 in assay [2]. Moreover, in the assay filed under Bos taurus, the Ratio Ki worked out at 11.

Turning to `C=CCn1ccc(N2C[C@H](COC)OC2=O)c1`, the pKi in assay [1] was 9.00; in assay [2] it was 3.70. For the same molecule, the Ratio Ki in the assay filed under Bos taurus came to 200000.

With `Cn1ccc(N2C[C@H](CN)OC2=O)c1`, the pKi in assay [1] is 8.00; in assay [2], 3.74. Further, the Ratio Ki in the assay filed under Bos taurus was 18000.

As for `Cn1ccc(N2C[C@H](CN=[N+]=[N-])OC2=O)c1`, the negative-log Ki (pKi) in assay [1] was 6.70; in assay [2], 3.44. Further, the Ratio Ki in the assay filed under Bos taurus came to 1800.

For the molecule `CCn1ccc(N2C[C@H](CN)OC2=O)c1`, the pKi in assay [1] is 6.89; in assay [2], 4.60. In the assay filed under Bos taurus, the Ratio Ki was found to be 192.

In the case of `CCn1ccc(N2C[C@H](CO)OC2=O)c1`, the negative-log Ki (pKi) was 8.52 in assay [1] and 6.52 in assay [2]. Besides, the Ratio Ki in the assay filed under Bos taurus was found to be 100.

For the molecule `C=CCn1ccc(N2C[C@H](CN=[N+]=[N-])OC2=O)c1`, the values for the negative-log Ki (pKi) in assay [1] and in assay [2] were 8.40 and 4.00, respectively. Moreover, in the assay listed under Bos taurus, the Ratio Ki stood at 25000.

As to `CNC[C@H]1CN(c2ccn(C)c2)C(=O)O1`, the results for the pKi in assay [1] and in assay [2] were 8.15 and less than 4.00, respectively. In addition, in the assay filed under Bos taurus, the Ratio Ki is more than 14300.

With `C=CCn1ccc(N2C[C@H](CNC)OC2=O)c1`, the values for the pKi in assay [1] and in assay [2] were 7.00 and 5.70, respectively. The Ratio Ki in the assay filed under Bos taurus amounted to 20.

Take `CCn1ccc(N2C[C@H](CN=[N+]=[N-])OC2=O)c1`: the negative-log Ki (pKi) is 9.10 in assay [1] and 4.70 in assay [2]. Besides, the Ratio Ki in the assay filed under Bos taurus is 25000.

Turning to `C=CCn1ccc(N2C[C@H](CO)OC2=O)c1`, the pKi in assay [1] is 6.46; in assay [2], 3.20. In addition, the Ratio Ki in the assay filed under Bos taurus came out at 1790.

For `CCn1ccc(N2C[C@H](CNC)OC2=O)c1`, the negative logarithm of the Ki (pKi) was 7.10 in assay [1] and 4.74 in assay [2]. In the assay listed under Bos taurus, the Ratio Ki worked out at 225.

In the case of `CCn1ccc(N2C[C@H](COC)OC2=O)c1`, the pKi in assay [1] was 9.22; in assay [2], 5.89. Besides, the Ratio Ki in the assay listed under Bos taurus came to 2170.

With `COC[C@H]1CN(c2ccn(C)c2)C(=O)O1`, the pKi in assay [1] was 6.52; in assay [2], 3.77. Moreover, in the assay filed under Bos taurus, the Ratio Ki turned out to be 567.

With `COC[C@H]1CN(c2ccc(OCC[C@@H](O)C(F)(F)F)cc2)C(=O)O1` [BEFLOXATONE], the results for the negative-log Ki (pKi) in assay [1] and in assay [2] were 8.60 and 6.66, respectively. Also, the Ratio Ki in the assay filed under Bos taurus is 88.

`Cn1ccc(N2C[C@H](CO)OC2=O)c1`: the negative logarithm of the Ki (pKi) in assay [1] was 6.00; in assay [2] it was less than 5.00. Besides, the Ratio Ki in the assay listed under Bos taurus is more than 10.
